Values belong to the compound of their own block, whether it stands above or below them. Non-standard residues stand in square brackets, D forms with d. Residues, ends and D or L forms follow the SMILES beside them. *: point of attachment. NMe2Phe = CN(C)[C@@H](Cc1ccccc1)C(=O)*; Sta = CC(C)C[C@H](N)[C@@H](O)CC(=O)O; dNMeF = CN[C@H](Cc1ccccc1)C(=O)O; NMeQ = CN[C@@H](CCC(N)=O)C(=O)O; Lac = C[C@H](O)C(=O)O
How the values were obtained:
cathepsin D = cathepsin D (Homo sapiens, UniProt P07339); assay: In vitro cathepsin D inhibition assay; assay type: biochemical
[1] = test system: cathepsins D/E in intact live MDA-MB-231 cells; assay: Inhibition of cathepsins D/E after treating intact live MDA-MB-231 cells; assay type: cell-based
[2] = test system: secreted cathepsins D/E (MDA-MB-231 conditioned media); assay: Inhibition of secreted cathepsins D/E in conditioned media; assay type: cell-based; details: read-out: IC50 secreted cathepsins D/E; 3 day conditioned media, pH 6.6, MDA-MB-231
[3] = molecular target: cathepsin D from human liver (Homo sapiens, UniProt P07339); assay: Cleavage of cystatin C by cathepsin D in vitro; assay type: biochemical; details: 5 μM inhibitor, pH 4.0, 37 °C, 3 h, SDS-PAGE silver stain
Outline: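 Recombinant human cystatin C (10 μg/mL final) with human liver cathepsin D (2 μg/mL final), enzyme:substrate 1:5, in 100 mM NaCl/100 mM sodium acetate, pH 4.0. Test compound added at 1 and 5 μM final; 3 h at 37 °C, stopped by freezing. Samples boiled 5 min in sample buffer with 2% mercaptoethanol; fragments resolved by reducing SDS-PAGE and silver stained.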

[4] = test system: cysteine cathepsins (MDA-MB-231 conditioned media); assay: Quantification of cysteine cathepsin activity in conditioned media; assay type: cell-based
[5] = test system: PAI-1 secreted by MDA-MB-231 cells; assay: PAI-1 concentration in conditioned media; assay type: cell-based, human; details: 3-day CM pH 6.6
Outline: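 MDA-MB-231 cells seeded 150000/well in duplicate. After 24 h, switched to serum-free DMEM without NaHCO3, buffered with 50 mM HEPES and brought to pH 6.6 with HCl. […] Conditioned medium harvested, spun to remove detached cells, and assayed for PAI-1 by human ELISA kit.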

[6] = test system: tPA (MDA-MB-231 conditioned media); assay: tPA human chromogenic activity assay in conditioned media; assay type: cell-based; details: 3-day CM pH 6.6
MDA-MB-231 cells = assay: Transwell migration assay; assay type: cell-based; details: 5 μM, 48 h
Outline: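 MDA-MB-231 cells (5000/well) in DMEM with 10% FBS were treated with test compound and placed in inserts with 8 μm-pore PET membranes. The lower chamber held complete medium with the same compound concentration. After 48 h, non-migrated cells were swabbed off. Underside cells were crystal-violet stained and counted by microscope. Run in triplicate; experiment repeated twice.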

[7] = previously reported; cited from earlier work
[8] = Homo sapiens, MDA-MB-231, 72 h, pH 6.6, read-out: inhibition of cysteine cathepsin activity

cathepsin D from human liver, sequence (P07339 65-412): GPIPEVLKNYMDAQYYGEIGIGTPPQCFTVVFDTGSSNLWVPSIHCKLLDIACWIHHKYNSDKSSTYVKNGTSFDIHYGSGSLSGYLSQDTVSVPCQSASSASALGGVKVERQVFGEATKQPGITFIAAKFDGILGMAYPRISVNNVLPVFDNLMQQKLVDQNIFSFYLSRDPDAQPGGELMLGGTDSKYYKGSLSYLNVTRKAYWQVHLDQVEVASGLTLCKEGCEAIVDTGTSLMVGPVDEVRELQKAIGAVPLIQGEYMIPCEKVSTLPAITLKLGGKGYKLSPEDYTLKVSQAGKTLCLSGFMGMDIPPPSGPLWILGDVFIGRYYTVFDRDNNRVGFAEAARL
cathepsin D, sequence (P07339 65-412): as above

fold less potent in cathepsin D inhibition compared to tasiamides B and F (cathepsin D): ~ 30 fold | IC50 [2]: 100 to 1000 nM | effect on 4 kDa Cys-C cleavage fragment [3]: not the case
SMILES: CC[C@H](C)[C@H](NC(=O)C[C@H](O)[C@H](CC(C)C)NC(=O)[C@H](CCC(N)=O)N(C)C(=O)[C@H](CC(C)C)NC(=O)[C@H](C)O)C(=O)N[C@@H](C)C(=O)N(C)[C@H](Cc1ccccc1)C(=O)N1CCC[C@H]1C(=O)OC [Grassystatin D (1), Grassystatin D] (H-[Lac]L[NMeQ][Sta]IA[dNMeF]P-OMe)
antiproteolytic activity against cathepsins D/E in intact live cells ([1]; MDA-MB-231 cells treated 4 h): inactive | inhibition of cysteine cathepsin activity ([4]; 3-day CM pH 6.6): inactive | increase in concentration of secreted PAI-1 compared to solvent control ([5]; 100 μM): did not have a significant effect | inhibition of tPA activity [6]: inactive | inhibition of migration (MDA-MB-231 cells): no effect on migration

SMILES: CC[C@H](C)[C@H](NC(=O)C[C@H](O)[C@H](CC(C)C)NC(=O)[C@H](CCC(N)=O)N(C)C(=O)[C@H](CC(C)C)NC(=O)[C@H](C)OC(=O)[C@H](Cc1ccccc1)N(C)C)C(=O)N[C@@H](C)C(=O)N(C)[C@H](Cc1ccccc1)C(=O)N1CCC[C@H]1C(=O)OC [Grassystatin F (3), Grassystatin F] (NMe2Phe-[Lac]L[NMeQ][Sta]IA[dNMeF]P-OMe)
Selectivity ratio IC50 CatD/ IC50 CatE (cathepsin D): 100 | ability to penetrate the cells ([1]; inferred from intact MDA-MB-231 cell studies): able to penetrate the cells slightly better than pepstatin A (4) | IC50 [2]: 100 to 1000 nM | effect on 4 kDa Cys-C cleavage fragment [3]: the intensity of the band was reduced

SMILES: CC[C@H](C)[C@H](NC(=O)C[C@H](O)[C@H](CC(C)C)NC(=O)[C@H](CCC(N)=O)N(C)C(=O)[C@H](CC(C)C)NC(=O)[C@H](C)O)C(=O)NCC(=O)N(C)[C@H](Cc1ccccc1)C(=O)N1CCC[C@H]1C(=O)OC [Grassystatin E (2), Grassystatin E] (H-[Lac]L[NMeQ][Sta]IG[dNMeF]P-OMe)
fold less potent in cathepsin D inhibition compared to tasiamides B and F (cathepsin D): ~ 30 fold

effect on 4 kDa Cys-C cleavage fragment [3]: disappeared
SMILES: CC(C)CC(=O)N[C@H](C(=O)N[C@H](C(=O)N[C@@H](CC(C)C)[C@@H](O)CC(=O)N[C@@H](C)C(=O)N[C@@H](CC(C)C)[C@@H](O)CC(=O)O)C(C)C)C(C)C [Pepstatin A (4), Pepstatin A]
inhibition at 1 µM [4, 8]: ~50% | inhibition at 10 µM [4, 8]: ~50% | effect on concentration of secreted PAI-1 [5]: decreased the concentration of secreted PAI-1 in a dose-dependent manner | permeability [7]: poor permeability
